Measured values gathered from unrelated publications.
Compare with care: the assays were run in different laboratories.
Target: Rho-associated protein kinase 2 (ROCK2, Homo sapiens, UniProt O75116)

| SMILES | test | conditions | remaining binding [%] |
| --- | --- | --- | --- |
| CNC(=O)Nc1ccc2c(c1)CC[C@@]21OC(=O)N(CC(=O)N(Cc2ccc(F)cc2)[C@@H](C)C(F)(F)F)C1=O | cell-free assay, competition with immobilised ligand | 1 µM | 96 |
| COc1ccnn2ncc(-c3ccnc(N(C)C)n3)c12 | binding | 1 µM | 100 |
| O=C(c1ccc(Nc2ncc(Cl)c(-c3cc4ccccc4s3)n2)cc1)N1CCC(N2CCCC2)CC1 | binding, competition with immobilised ligand | 1 µM | 7.2 |
| C[C@H](c1cccc(C#N)c1)n1cc(Cl)cc(C(N)=O)c1=N | cell-free assay, competition with immobilised ligand | 1 µM | 94 |
| CC(C)(C)c1ccc(-c2nc(CBr)nn2-c2cccc(O)c2)cc1 | cell-free assay, competition with immobilised ligand | 10 µM | 58 |
| COc1cnc(Nc2cccc(S(N)(=O)=O)c2)nc1N1CCN(c2ccccc2)C(=O)C1 | binding, competition with immobilised ligand | 1 µM | 78 |
| C[C@@H]1CN(c2ccc3ncc(-c4ccc5[nH]nc(C6CC6)c5c4)n3n2)C[C@H](C)O1 | binding, competition with immobilised ligand | 0.5 µM | 21 |
| c1cnn2ncc(-c3ccnc(N4CCC45COC5)n3)c2c1 | binding | 1 µM | 70 |
| O=C(NCCCN1CCOCC1)c1ccc(Nc2ncc(Cl)c(-c3ccc(Cl)s3)n2)cc1 | binding, competition with immobilised ligand | 1 µM | 61 |
| O=C(NCC1CCOCC1)c1n[nH]cc1NC(=O)c1c(F)cccc1F | binding, competition with immobilised ligand | 1 µM | 64 |
| N#CC1(c2ccccn2)CCN(Cc2cc(C(=O)N3CCCC3)c(=O)n3ccccc23)CC1 | cell-free assay, competition with immobilised ligand | 1 µM | 72 |
| N#Cc1ccccc1CSc1nnc2c(n1)[nH]c1ccccc12 | binding, competition with immobilised ligand | 10 µM | 80 |
| CNC(=O)[C@@H]1CC[C@@H](n2c(-c3ccc4cnccc4c3)nc3ccc(C(=O)NCc4cccc(C(N)=O)c4)cc32)C1 | binding, competition with immobilised ligand | 1 µM | 100 |
| CN(C)c1nccc(-c2cnc3ncccn23)n1 | binding | 1 µM | 100 |
| CN(C)C(=O)Cn1cc(-c2nc(C3(c4ccc(-c5cnc(N)nc5)cc4)CC3)no2)cn1 | cell-free assay, competition with immobilised ligand | 1 µM | 89 |
| O=C(c1ccc(Nc2ncc(Cl)c(-c3ccc(Cl)s3)n2)cc1)N1CCC(N2CCCC2)CC1 | binding, competition with immobilised ligand | 1 µM | 4.3 |
| F[C@@H]1CCN(c2nccc(-c3cnn4ncccc34)n2)C1 | binding | 1 µM | 100 |
| CN1CCN(c2cnc3c(C4CCN(C(=O)c5ccc(OC(F)(F)F)cc5N)CC4)ncnc3c2)CC1 | cell-free assay, competition with immobilised ligand | 1 µM | 100 |
| C[C@@H]1CCN(c2nccc(-c3cnn4ncccc34)n2)C1 | binding | 1 µM | 98 |
| Nc1ncc2c(n1)-c1c([nH]c3ccc(C#CC4CC4)cc13)CCCC2 | binding, competition with immobilised ligand | 1 µM | 75 |
| O=C(NCCCC1CCCCC1)c1ccc(CNC(=O)c2cnn(-c3ccccc3)c2C(F)(F)F)cc1 | cell-free assay, competition with immobilised ligand | 0.1 µM | 100 |
| N[C@@H]1CCN(c2nccc(-c3cnn4ncccc34)n2)C1 | binding | 1 µM | 100 |
| Cc1nc(N2CC[C@@H](O)C2)ncc1-c1cc(C(F)(F)F)cc2[nH]ncc12 | binding, competition with immobilised ligand | 1 µM | 77 |
| C=CC(=O)N1CCC(C(=O)NCC(=O)N2CCN(c3nc(-c4cnc(N)nc4C(F)F)nc(N4CCOCC4)n3)CC2)CC1 | binding, competition with immobilised ligand | 1 µM | 90 |
